# Measured values taken from ChEMBL document CHEMBL4665801, “Pyrazole-Based Lactate Dehydrogenase Inhibitors with Optimized Cell Activity and Pharmacokinetic Properties” (J Med Chem, 2020).
# Active and inactive are the calls of the source. No rule for the calls is given here.
# How the values were obtained:
# [1] = target: T1, L-lactate dehydrogenase A chain (Homo sapiens, UniProt P00338); experiment: Inhibition of GS[HiBiT]GS-tagged LDHA (unknown origin) expressed in HEK-293T cells measured after 1 hr by […]; format: cell-based
# Procedure, shortened: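 HEK293T cells were transiently transfected for 24 h with CMV-driven LDHA carrying a C-terminal GS[HiBiT]GS tag, then reseeded at 2500 cells/well in DPBS with Ca/Mg and 1 g/L glucose. […] Cells were lysed with NP40, and 11S (100 nM final) plus furimazine was added.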
# [2] = target: T1, L-lactate dehydrogenase A chain; experiment: Inhibition of LDHA in human MIA PaCa-2 cells assessed as decrease in lactate production incubated for 2 hrs by lactate oxidase-coupled fluorescence based assay; format: cell-based
# [3] = target: T1, L-lactate dehydrogenase A chain; experiment: Inhibition of LDHA in human A673 cells assessed as decrease in lactate production incubated for 2 hrs by lactate oxidase-coupled fluorescence based assay; format: cell-based
# [4] = species on record: Sus scrofa; experiment: Inhibition of porcine heart MDH using malic acid as substrate preincubated for 10 mins followed by substrate addition and measured after 5 mins by resazurin based fluorescence based assay; conditions: time 15.0 min
# [5] = target: T1, L-lactate dehydrogenase A chain; experiment: Inhibition of recombinant human LDHA using sodium pyruvate as substrate preincubated for 5 mins followed by diaphorase/resazurin addition and measured after 20 mins by fluorescence based assay
# [6] = target: L-lactate dehydrogenase B chain (Homo sapiens) (UniProt P07195); experiment: Inhibition of recombinant human LDHB using sodium pyruvate as substrate preincubated for 5 mins followed by diaphorase/resazurin addition and measured after 20 mins by fluorescence based assay
# [7] = test system: MIA PaCa-2; experiment: Cytotoxicity against human MIA PaCa-2 cells assessed as reduction in cell viability after 48 hrs by CellTiter-Glo assay; format: functional, cell-based; conditions: MIA PaCa-2, 48 h
# [8] = test system: A673; experiment: Cytotoxicity against human A673 cells assessed as reduction in cell viability after 48 hrs by CellTiter-Glo assay; format: functional, cell-based; conditions: A673, 48 h
# Sequence of L-lactate dehydrogenase B chain (Homo sapiens) (P07195 2-334 limits assumed): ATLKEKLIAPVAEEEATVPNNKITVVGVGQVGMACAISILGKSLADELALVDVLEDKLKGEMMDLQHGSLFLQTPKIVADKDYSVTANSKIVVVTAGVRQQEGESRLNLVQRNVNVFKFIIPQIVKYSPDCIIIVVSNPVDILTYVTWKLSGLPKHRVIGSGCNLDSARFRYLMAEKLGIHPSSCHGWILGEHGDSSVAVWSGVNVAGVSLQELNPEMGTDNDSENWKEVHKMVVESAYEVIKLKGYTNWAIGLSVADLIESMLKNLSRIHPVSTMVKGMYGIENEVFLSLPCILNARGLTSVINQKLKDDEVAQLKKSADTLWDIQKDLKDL
Compound,IC50 [1] [nM],IC50 [2] [nM],IC50 [3] [nM],inhibition [4],IC50 [5] [nM],inhibition [6],IC50 [7] [nM],IC50 [8] [nM],IC50 ([3]; a673) [nM]
NS(=O)(=O)c1ccc(Cc2c(-c3ccc(F)c(C#CCN4CCCC4)c3)nn(-c3nc(C(=O)O)cs3)c2CC2CC2)cc1F,267,1010,1090,inactive,8,Active,,,
CC#Cc1cccc(-c2nn(-c3nc(C(=O)O)cs3)c(CC3CC3)c2Cc2ccc(S(N)(=O)=O)c(F)c2)c1,150,525,713,inactive,9,Active,619,,
NS(=O)(=O)c1ccc(Cc2c(-c3cccc(-c4ccccc4)c3)nn(-c3nc(C(=O)O)cs3)c2CC2CC2)c(F)c1,,6460,4460,inactive,229,Active,5750,11500,
NS(=O)(=O)c1ccc(Cc2c(-c3ccc(F)c(C#CC4CCOC4)c3)nn(-c3nc(C(=O)O)cs3)c2CC2CC2)cc1F (stereo not given),89,831,,inactive,7,Active,,973,1270
Cc1cnc(C#Cc2cccc(-c3nn(-c4nc(C(=O)O)cs4)c(CC4CC4)c3Cc3ccc(S(N)(=O)=O)c(F)c3)c2)o1,119,450,525,inactive,12,Active,671,,
Cc1ccsc1C#Cc1cccc(-c2nn(-c3nc(C(=O)O)cs3)c(CC3CC3)c2Cc2ccc(S(N)(=O)=O)c(F)c2)c1,119,417,390,inactive,101,Active,452,,
NS(=O)(=O)c1ccc(Cc2c(-c3ccc(F)c(C#CCN4CCOCC4)c3)nn(-c3nc(C(=O)O)cs3)c2CC2CC2)cc1F,5050,18900,15300,inactive,107,Active,,5830,
NS(=O)(=O)c1ccc(Cc2c(-c3ccc(F)c(C#CC4CCNCC4)c3)nn(-c3nc(C(=O)O)cs3)c2CC2CC2)cc1F,2580,8910,12200,inactive,15,Active,17300,,
CC(C)(C)c1ccc(C#Cc2cc(-c3nn(-c4nc(C(=O)O)cs4)c(CC4CC4)c3Cc3ccc(S(N)(=O)=O)c(F)c3)ccc2F)s1,10600,507,529,inactive,713,Active,665,,
NS(=O)(=O)c1ccc(Cc2c(-c3cccc(C#Cc4ccc(C5CC5)s4)c3)nn(-c3nc(C(=O)O)cs3)c2CCC2CC2)cc1F,189,387,434,inactive,306,Active,265,,
NS(=O)(=O)c1ccc(Cc2c(-c3cccc(C#Cc4ccc(C5CCC5)s4)c3)nn(-c3nc(C(=O)O)cs3)c2CC2CC2)cc1F,270,491,333,inactive,169,Active,905,,
Cn1cncc1C#Cc1cc(-c2nn(-c3nc(C(=O)O)cs3)c(CC3CC3)c2Cc2ccc(S(N)(=O)=O)c(F)c2)ccc1F,299,1070,1600,inactive,8,Active,1390,,
NS(=O)(=O)c1ccc(Cc2c(-c3cccc(C#Cc4ccc(C5CCC5)s4)c3)nn(-c3nc(C(=O)O)cs3)c2CCC2CC2)cc1F,299,379,572,inactive,636,Active,,571,
